Calls of active or inactive are those of the source. The calls are words filed in the database; no cut-off is given here.
Experiments:
Format in all cases: cell-based
293T [1] = assay: Inhibition of compound-pretreated Ebolavirus GP pseudotyped in HIV virions infected in human 293T cells assessed as viral-cell entry at 60 uM after 48 hrs by luciferase gene assay relative to DMSO-treated control; set-up: scale not given: the % may be the effect or the level left; conditions: Zaire ebolavirus
Outline: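 Ebola GP-pseudotyped HIV luciferase virions were mixed with compound (60 μM final) before infecting 293T cells. Medium was changed after overnight incubation, and luciferase was read from lysates at 48 h. Result is % infectivity relative to DMSO vehicle (0.1~0.2% final).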

HEK-293T [2] = assay: Cytotoxicity against human 293T cells infected with Ebolavirus GP pseudotyped in HIV virions assessed as cell death at 60 uM
Outline: (§1)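 Compounds at 60 μM final were mixed with Ebola GP-pseudotyped HIV luciferase virions and added to 293T cells. Cell morphology and growth were checked by light microscopy at 24 and 48 h post-infection. Vehicle was DMSO at 0.1~0.2% final.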

HEK-293T [3] = assay: Cytotoxicity against human 293T cells infected with Ebolavirus GP pseudotyped in HIV virions assessed as effect on cell growth at 60 uM; outline: as §1
HEK-293T [4] = assay: Cytotoxicity against human 293T cells infected with Ebolavirus GP pseudotyped in HIV virions assessed as effect on cell morphology at 60 uM; outline: as §1
293T [5] = assay: Inhibition of compound-pretreated VSV GP pseudotyped in HIV virions infected in human 293T cells assessed as inhibition of viral-cell entry at 120 uM after 48 hrs by luciferase gene assay relative to DMSO-treated control; conditions: Vesicular stomatitis virus
HeLa [6] = assay: (§2) Inhibition of compound-pretreated Ebolavirus GP pseudotyped in HIV virions infected in human HeLa cells assessed as inhibition of viral-cell entry after 48 hrs by luciferase gene assay relative to DMSO-treated control; conditions: Zaire ebolavirus
Outline: (§3)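 Pseudotypes were briefly preincubated with compound at room temperature, then added to 293T or HeLa cells seeded the day before. Medium was replaced after overnight incubation, and cells were lysed at 48 h for firefly luciferase reading. Single point was 30 μM; curves spanned 3.75–120 or 3.75–60 μM. Infectivity was taken as % of DMSO control, from 3–5 independent experiments.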

[7] = as §2; conditions: Zaire ebolavirus; outline: as §3
A549 = assay: Inhibition of compound-pretreated Marburg GP pseudotyped in HIV virions infected in human A549 cells assessed as inhibition of viral-cell entry at 60 uM after 48 hrs by luciferase gene assay relative to DMSO-treated control; conditions: Marburgvirus
Outline: (§4)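 HIV luciferase virions pseudotyped with Marburg GP (Lake Victoria) were preincubated with compound (60 μM final), then added to 293T, HeLa or A549 cells. Medium was replaced after overnight incubation, and lysates were read for luciferase at 48 h. Values are % of DMSO control, mean ± standard error of three independent experiments.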

293T [8] = assay: Inhibition of compound-pretreated Ebolavirus GP pseudotyped in HIV virions infected in human 293T cells assessed as inhibition of viral-cell entry at 30 uM after 48 hrs by luciferase gene assay relative to DMSO-treated control; conditions: Zaire ebolavirus; outline: as §3
HeLa [9] = assay: Inhibition of compound-pretreated VSV GP pseudotyped in HIV virions infected in human HeLa cells assessed as inhibition of viral-cell entry at 120 uM after 48 hrs by luciferase gene assay relative to DMSO-treated control; conditions: Vesicular stomatitis virus
HeLa [10] = assay: Inhibition of compound-pretreated Ebolavirus GP pseudotyped in HIV virions infected in human HeLa cells assessed as inhibition of viral-cell entry at 30 uM after 48 hrs by luciferase gene assay relative to DMSO-treated control; conditions: Zaire ebolavirus; outline: as §3
293T [11] = assay: Inhibition of compound-pretreated Marburg GP pseudotyped in HIV virions infected in human 293T cells assessed as inhibition of viral-cell entry at 60 uM after 48 hrs by luciferase gene assay relative to DMSO-treated control; conditions: Marburgvirus; outline: as §4
HeLa [12] = assay: Inhibition of compound-pretreated Marburg GP pseudotyped in HIV virions infected in human HeLa cells assessed as inhibition of viral-cell entry at 60 uM after 48 hrs by luciferase gene assay relative to DMSO-treated control; conditions: Marburgvirus; outline: as §4
[13] = (§5) Inhibition of compound-pretreated Ebolavirus GP pseudotyped in HIV virions infected in human 293T cells assessed as inhibition of viral-cell entry after 48 hrs by luciferase gene assay relative to DMSO-treated control; conditions: Zaire ebolavirus, HEK-293T; outline: as §3
293T [14] = assay: as §5; conditions: Zaire ebolavirus; outline: as §3
HeLa [15] = assay: Inhibition of compound-pretreated VSV GP pseudotyped in HIV virions infected in human HeLa cells assessed as inhibition of viral-cell entry after 48 hrs by luciferase gene assay relative to DMSO-treated control; conditions: Vesicular stomatitis virus
293T [16] = assay: Inhibition of compound-pretreated VSV GP pseudotyped in HIV virions infected in human 293T cells assessed as inhibition of viral-cell entry after 48 hrs by luciferase gene assay relative to DMSO-treated control; conditions: Vesicular stomatitis virus

Compound CCN(CC)CC(=O)NCc1cn(-c2cccc(I)c2)nn1 has an Activity (293T [1]) of 111%.
With CCN(CC)CC(=O)NCc1cn(-c2ccc(OC)cc2)nn1 the Activity (293T [1]) was 58%.
With CCN(CC)CC(=O)NCc1cn(-c2cccc(OC)c2)nn1 the Activity (293T [1]) was 90%.
COc1ccc(-c2cc(CNC(=O)CNC(=O)OCc3ccccc3)on2)cc1 showed an Activity (293T [1]) of 148%.
With O=C(CBr)NCc1cc(-c2ccc(Br)cc2)no1 the Activity (HEK-293T [2]) was “Toxic”.
With COc1ccc(-c2cc(CNC(=O)[C@H](CS)NC(C)=O)on2)cc1 the Activity (293T [1]) was 421%, the Activity (HEK-293T [3]) was “Non-toxic” and the Activity (HEK-293T [4]) was “Non-toxic”.
For CCN(CC)CC(=O)NCc1cc(-c2ccc(OC)cc2)no1, the inhibition (293T [5]) was “inactive”, the Activity (293T [1]) was 56% and the inhibition (HeLa [6]) was “Dose-dependent effect”. For the same compound, the IC50 [7] was 30 µM, the inhibition (A549) was 20% and the inhibition (293T [8]) was > 50%. The inhibition (HeLa [9]) was “inactive”, the inhibition (HeLa [10]) was > 50% and the inhibition (293T [11]) was 20%. For the same compound, the inhibition (HeLa [12]) was 20%, the IC50 [13] was 30 µM and the inhibition (293T [14]) was “Dose-dependent effect”.
Work on CCN(CC)CC(=O)NCc1cc(-c2c(F)c(F)c(F)c(F)c2F)no1 yielded an Activity (293T [1]) of 52%.
In the case of CCN(CC)CC(=O)NCc1cc(-c2ccco2)no1, the Activity (293T [1]) is reported as 77%.
In the case of CCN(CC)CC(=O)NCc1cc(-c2ccc(Br)cc2)no1, the Activity (293T [1]) is reported as 30%.
With CCN(CC)CC(=O)NCc1cn(-c2ccccc2Br)nn1 the Activity (293T [1]) was 19%.
COc1ccc(-c2cc(CNC(=O)[C@H](Cc3ccccc3)NC(=O)OC(C)(C)C)on2)cc1 showed an Activity (293T [1]) of 188%.
CCN(CC)CC(=O)NCc1cn(-c2ccc(Cl)cc2)nn1 gave an Activity (293T [1]) of 105%.
CCN(CC)CC(=O)NCc1cc(-c2ccccc2OC)no1 showed an Activity (293T [1]) of 87%.
With COc1ccc(-c2cc(CNC(=O)[C@@H](NC(=O)OCc3ccccc3)C3CCCN3C(=O)OCc3ccccc3)on2)cc1 (stereo not given in full) the Activity (293T [1]) was 254%.
With CCN(CC)CC(=O)NCc1cc(-c2ccc(C)cc2)no1 the Activity (293T [1]) was 381%, the Activity (HEK-293T [3]) was “Non-toxic” and the Activity (HEK-293T [4]) was “Non-toxic”.
With CCN(CC)CC(=O)NCc1cn(-c2ccc(Br)cc2)nn1 the Activity (293T [1]) was 18%.
With CCN(CC)CC(=O)NCc1cc(-c2ccc(OC)c(I)c2)no1 the Activity (293T [1]) was 4%.
CCN(CC)CC(=O)NCc1cc(-c2ccc(Cl)cc2)no1 gave an Activity (293T [1]) of 17%.
CCN(CC)CC(=O)NCc1cc(-c2ccc(OC)c(OC)c2)no1 showed an Activity (293T [1]) of 160%.
In the case of CCN(CC)CC(=O)NCc1cc(-c2ccc(C(F)(F)F)cc2)no1, the Activity (293T [1]) is reported as 24%.
Compound CCN(CC)CC(=O)NCc1cc(-c2cccc([N+](=O)[O-])c2)no1 has an Activity (293T [1]) of 37%.
COc1ccc(-c2cc(CNC(=O)[C@H](CC(=O)OCc3ccccc3)NC(=O)OC(C)(C)C)on2)cc1 showed an Activity (293T [1]) of 118%.
With CCN(CC)CC(=O)NCc1cc(-c2ccc(I)cc2)no1 the Activity (293T [1]) was 6%, the inhibition (HeLa [15]) was “inactive” and the inhibition (HeLa [6]) was “Dose-dependent effect”. For the same compound, the IC50 [7] was 2.5 µM, the inhibition (A549) was “Active” and the inhibition (293T [11]) was “Active”. The inhibition (293T [16]) was “inactive”, the inhibition (HeLa [12]) was “Active” and the IC50 [13] was 2.5 µM. The inhibition (293T [14]) was “Dose-dependent effect”.
With CCCc1cc(CNC(=O)CN(CC)CC)on1 the Activity (293T [1]) was 102%.
Work on CCN(CC)CC(=O)NCc1cc(-c2ccccc2)no1 yielded an Activity (293T [1]) of 181%.
CC(C)C(=O)NCc1cc(-c2ccc(Br)cc2)no1 showed an Activity (293T [1]) of 116%.
In the case of O=C1NC2(CCCC2)C(COc2ccccc2)O1 (stereo not given), the inhibition (293T [5]) is reported as “Active” and the inhibition (HeLa [9]) is reported as “Active”.
Compound CCCCCCCn1cc(CNC(=O)CN(CC)CC)nn1 has an Activity (293T [1]) of 60%.
For CCN(CC)CC(=O)NCc1cn(Cc2ccccc2)nn1, the Activity (293T [1]) was 35%.
Work on COc1ccc(-c2cc(CNC(=O)[C@@H](N)Cc3ccccc3)on2)cc1 yielded an Activity (293T [1]) of 106%.
Work on O=C(NCc1cc(-c2ccc(Br)cc2)no1)c1ccccc1 yielded an Activity (293T [1]) of 82%.
Compound CCN(CC)CC(=O)NCc1cc(-c2c(C)cccc2C)no1 has an Activity (293T [1]) of 59%.
COc1ccc(-c2cc(CNC(=O)CBr)on2)cc1 gave an Activity (293T [1]) of 121%.
With CCN(CC)CC(=O)NCc1cn(-c2ccc(I)cc2)nn1 the Activity (293T [1]) was 4%, the inhibition (HeLa [15]) was “inactive” and the inhibition (HeLa [6]) was “Dose-dependent effect”. For the same compound, the IC50 [7] was 5 µM, the inhibition (A549) was > 90% and the inhibition (293T [11]) was “Active”. For the same compound, the inhibition (293T [16]) was “inactive”, the inhibition (HeLa [12]) was > 90% and the IC50 [13] was 5 µM. For the same compound, the inhibition (293T [14]) was “Dose-dependent effect”.
CCN(CC)CC(=O)NCc1cn(-c2c(Cl)cc(Cl)cc2Cl)nn1 gave an Activity (293T [1]) of 33%.
In the case of CCN(CC)CC(=O)NCc1cn(-c2c(Br)cc(Br)cc2Br)nn1, the Activity (293T [1]) is reported as 3%, the inhibition (HeLa [15]) is reported as “inactive” and the inhibition (HeLa [6]) is reported as “Dose-dependent effect”. The IC50 [7] was 5 µM, the inhibition (293T [16]) was “inactive” and the IC50 [13] was 5 µM. The inhibition (293T [14]) was “Dose-dependent effect”.
For CCC(=O)NCc1cc(-c2ccc(Br)cc2)no1, the Activity (293T [1]) was 99%.
For CCN(CC)CC(=O)NCc1cc(-c2cccc(OC)c2)no1, the Activity (293T [1]) was 4%, the inhibition (HeLa [15]) was “inactive” and the inhibition (HeLa [6]) was “Dose-dependent effect”. For the same compound, the IC50 [7] was 10 µM, the inhibition (293T [16]) was “inactive” and the IC50 [13] was 10 µM. For the same compound, the inhibition (293T [14]) was “Dose-dependent effect”.
In the case of CCN(CC)CC(=O)NCc1cc(-c2ccc(O)cc2)no1, the Activity (293T [1]) is reported as 132%.
In the case of CCN(CC)CC(=O)NCc1cn(-c2ccc(OC)cc2[N+](=O)[O-])nn1, the Activity (293T [1]) is reported as 92%.
For CC(=O)NCc1cc(-c2ccc(Br)cc2)no1, the Activity (293T [1]) was 105%, the Activity (HEK-293T [3]) was “Non-toxic” and the Activity (HEK-293T [4]) was “Non-toxic”.
Compound COc1ccc(-c2cc(CNC(=O)OCC(C)C)on2)cc1 has an Activity (293T [1]) of 118%.
CCN(CC)CC(=O)NCc1cc(-c2ccc([N+](=O)[O-])cc2)no1 gave an Activity (293T [1]) of 30%.
Compound COc1ccc(-c2cc(CNC(=O)[C@@H](NC(=O)OCc3ccccc3)C(C)C)on2)cc1 has an Activity (293T [1]) of 220%.
Work on CCN(CC)CC(=O)NCc1cn(-c2ccccc2[N+](=O)[O-])nn1 yielded an Activity (293T [1]) of 66%.
CCN(CC)CC(=O)NCc1cn(-c2ccccc2)nn1 gave an Activity (293T [1]) of 46%.

Reference: ChEMBL document CHEMBL2169757, “Discovery, synthesis, and biological evaluation of a novel group of selective inhibitors of filoviral entry” (J Med Chem, 2011)
